PAD4 FP inh – inhibitors of human PAD4 | Q9UM07 | recombinant PAD4, RCA probe fluorescence polarization | inhibition, % at 6.36 µM | 0.41% of 330,000 active;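 active = percent inhibition above a cutoff equal to the mean of all tested compounds plus 3 SD, cut at about 15% in these data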;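 also: 0% = PAD4 with RCA probe and DMSO and 100% = probe without PAD4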
Target sequence (Q9UM07 whole entry, looked up): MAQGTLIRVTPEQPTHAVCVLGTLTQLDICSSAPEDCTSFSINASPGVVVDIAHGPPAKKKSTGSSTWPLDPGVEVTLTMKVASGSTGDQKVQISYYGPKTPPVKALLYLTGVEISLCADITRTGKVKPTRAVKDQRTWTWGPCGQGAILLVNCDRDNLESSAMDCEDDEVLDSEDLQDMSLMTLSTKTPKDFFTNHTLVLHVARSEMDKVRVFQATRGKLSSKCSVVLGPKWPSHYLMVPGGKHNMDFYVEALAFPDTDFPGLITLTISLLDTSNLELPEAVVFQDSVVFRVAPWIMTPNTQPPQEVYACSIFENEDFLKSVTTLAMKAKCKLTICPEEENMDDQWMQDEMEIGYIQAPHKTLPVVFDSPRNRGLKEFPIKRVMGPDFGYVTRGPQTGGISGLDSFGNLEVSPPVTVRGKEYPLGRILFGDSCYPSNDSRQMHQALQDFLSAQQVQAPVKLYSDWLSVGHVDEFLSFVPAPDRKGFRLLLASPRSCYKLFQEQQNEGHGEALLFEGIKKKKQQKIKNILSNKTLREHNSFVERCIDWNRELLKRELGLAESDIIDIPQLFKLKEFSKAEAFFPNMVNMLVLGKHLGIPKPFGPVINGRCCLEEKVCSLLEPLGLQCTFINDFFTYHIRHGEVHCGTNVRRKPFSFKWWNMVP
TDP2 inh – blocks human TDP2 phosphodiesterase activity | AID 720702 | O95551 | inhibition, % at 12.8 µM | recombinant TDP2, T5PNP hydrolysis, p-nitrophenol absorbance 415 nm | 0.34% of 370,000 active;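 active = inhibition above the mean of all tested compounds plus 3 SD, set per campaign, cut at about 25% in these data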;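 also: 0% = DMSO with enzyme and 100% = buffer with substrate but no TDP2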
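Assay system: recombinant human TDP2 / Reagent: T5PNP substrate at 5 mM, a TopII-DNA adduct mimic / Measured by: epi absorbance from released p-nitrophenol / Evaluation: % inhibition relative to enzyme-containing and enzyme-free wells / Control set: enzyme-free and DMSO wells / Replicates: each compound tested once, singlicate / Schedule: enzyme reaction with compound for 2 h at 37 °C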
PRMT1 inh – PRMT1 (human) inhibition, primary screen. recombinant PRMT1, activity-based probe fluorescence polarization. AID 652257. inhibition, % at 2.79 µM. Q99873. 1.3% of 370,000 active;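 active = inhibition above about 21% made by adding two undisclosed values, limit read from the data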
GSTO1 inh – blocks human GSTO1 in RBBP9 counter-screen; inhibition, % at 5.96 µM; recombinant GSTO1, activity-based probe fluorescence polarization; 1.1% of 300,000 active; P78417;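 active = inhibition above the campaign mean inhibition plus 3 SD, cut at about 35% in these data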;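 also: 0% = GSTO1-1 with DMSO and 100% = wells lacking GSTO1-1 enzyme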
Apaf1 inhib – human Apaf-1 inhibition; O14727; reconstituted apoptosome caspase-3 activity, DEVD-Rh110 fluorescence; inhibition, % at 20 µM; 0.71% of 330,000 active; AID 489030; active = inhibition of at least 40% at 20 µM;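 also: plate controls were DMSO wells for no effect and DEVD-CHO caspase inhibitor wells for full effect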
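Assay system – apoptosome proteins · Medium – Hepes buffer, pH 7.5 · Also added – cytochrome c with DEVD-Rh110 · Timing – 30 min compound preincubation, 50 min activation, room temperature · Detection – Rh110 fluorescence, excitation 480 nm, emission 540 nm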
Apaf-1 inh conf – Apaf-1 inhibition, single-dose confirmed. reconstituted apoptosome, caspase-3 DEVD-Rh110 fluorescence. inhibition, % at 20 µM. shares compounds with Apaf1 inhib. 25% of 1,800 active;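 active = mean inhibition of at least 40% at 20 µM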;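 also: plate controls were DMSO wells for no effect and DEVD-CHO caspase inhibitor control wells for full effect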
Rh110 quench – Rh110 signal interference in Apaf-1 inhibitor counter-screen; activation (fluorescence interference), % at 20 µM; AID 504615; 1,800 tested, under 10 active; shares compounds with Apaf1 inhib; Rh110 fluorescence interference, quenched caspase reaction;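 active = signal rise of 40% or more at 20 µM, treated as a fluorescence artifact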
Fluor interf inh – shows fluorescence interference in the Apaf-1 inhibitor assay format; shares compounds with Apaf1 inhib; fluorescence interference counterscreen, Apaf-1 assay format; IC50, µM; 460 tested, under 10 active; call rule not given here
* = called active by the depositor; / = no result given. An excerpt weighted towards active compounds, which were near 2.6% of everything screened.

SMILES	PAD4 FP inh	TDP2 inh	PRMT1 inh	GSTO1 inh	Apaf1 inhib	Apaf-1 inh conf	Rh110 quench	others
COc1ccc(Br)cc1C1CC(=O)N2CN(C)CSC2=C1C#N (centres undefined)	-2.7	-0.9	17.4	-0.4	41.9*	29.3	18.4
CCOC(=O)[C@]12CCC=C1N(Cc1ccco1)C(=O)[C@H](CC(=O)N1CCN(C(=O)c3ccco3)CC1)C2	/	-6.0	-0.7	/	/	/	/
Clc1ccccc1CNCc1ccc2c(c1)OCO2	/	9.3	1.6	/	/	/	/
CCOC(=O)C1(C)CCN1C(=O)c1ccc2c(c1)CCO2 (centres undefined)	/	-2.9	0.2	/	/	/	/
CC(=O)Nc1ccc(SCC(=O)c2cc(C)n(CC(F)(F)F)c2C)cc1	0.9	0.0	0.1	10.5	4.2	/	/
CCOC(=O)[C@]12CCCC=C1N(Cc1ccccc1)C(=O)[C@H](CC(=O)N1CCCC1)C2	/	-1.3	1.0	/	/	/	/
O=C(NNc1cc(N2CCOCC2)nc(N2CCOCC2)n1)c1ccc([N+](=O)[O-])cc1	/	6.7	-3.6	/	96.5*	60.5*	18.5	Fluor interf inh=>100
COc1ccc(C(=O)N(Cc2ccccc2)c2cccc(C)c2)cc1S(=O)(=O)N1CCOCC1	0.8	-11.5	-2.9	-9.9	45.2*	34.6	4.4
Cc1cc([N+](=O)[O-])c(C)cc1-c1ccc(/C=N/NC(=O)c2cccnc2)o1	-1.1	5.7	-1.1	19.3	55.3*	38.1	5.3
COc1ccc(/C=N/Nc2cc(N3CCCC3)nc(N3CCCC3)n2)cc1	-5.1	-7.0	7.2	36.5*	93.4*	96.3*	5.2	Fluor interf inh=>100
O=C(NCCC(=O)N1CCN(c2cccc(Cl)c2)CC1)c1ccc(Br)cc1	3.9	-3.1	-2.3	/	43.9*	35.5	13.3
O=C(N1CCC(n2nc(-c3ccccc3)oc2=O)CC1)C1(c2ccccc2)CCCC1	/	-4.6	-2.8	/	/	/	/
COc1ccc2nc(C)cc(SCC(=O)N/N=C/c3ccc(O)cc3O)c2c1	12.6	15.2	17.3	-1.0	1.8	/	/
COc1ccc(S(=O)(=O)N2CCCCCC2)cc1C(=O)N(C)Cc1ccc(Cl)cc1Cl	3.5	-13.4	-0.9	2.9	27.1	/	/
Cc1ccccc1NC(=O)CN1CCCC1	/	2.5	2.5	/	/	/	/
COCCN1C(=O)C2=C(C1=O)C1N(C)c3ccccc3[C@@]13C[C@@H](CO)N(C(C)=O)C3=N2 (some centres undefined)	/	8.7	1.2	/	/	/	/
COc1ccc(C2CC(c3cccs3)=NN2C(=O)c2ccccc2)cc1OC (centres undefined)	2.5	4.8	-1.6	-6.0	8.3	/	/
Cc1ccc(-c2nn(-c3ccccc3)cc2C=C2SC(=S)N(CCS(=O)(=O)O)C2=O)cc1	/	-2.3	10.2	/	/	/	/
CC(=O)Oc1ccc(N(C(C)=O)S(=O)(=O)c2ccccc2)c2ccccc12	/	-1.5	-1.1	/	/	/	/
CC(=O)OCCCN1CCC2(CCC(c3ccccc3)CC2)C1=O (centres undefined)	/	-0.2	2.5	/	/	/	/
COC(=O)c1c(NC(=O)CCC(=O)O)sc(Cc2ccccc2)c1C	-3.6	15.3	3.3	9.6	-3.1	/	/
O=C(Nc1ccc2nc(-c3ccco3)c(-c3ccco3)nc2c1)NC1CC1	/	/	/	/	46.9*	33.1	4.9
COc1ccc(S(=O)(=O)NCc2ccc3c(c2)cc(C)n3C)cc1	3.9	-4.2	-2.4	0.5	50.7*	17.3	3.4
Cn1c(C(=O)N2CCN(c3nc4ccccc4s3)CC2)cc2sccc21	-2.3	-1.1	4.2	-2.8	40.7*	33.4	2.9
COc1cccc(-c2sc3ccccc3c2-c2ccc(OCCN3CCCCC3)cc2)c1	-2.7	/	/	/	64.4*	7.6	13.7
SMILES	PAD4 FP inh	TDP2 inh	PRMT1 inh	GSTO1 inh	Apaf1 inhib	Apaf-1 inh conf	Rh110 quench	others
COc1cccc(-c2sc3ccccc3c2-c2ccc(OCCN(C)C)cc2)c1	-0.9	-9.0	0.9	/	75.5*	20.2	6.8
CCOC(=O)c1c(-c2ccc(C)o2)csc1NC(=O)CN1CCC(C(N)=O)CC1	0.2	-3.0	14.4	4.7	20.4	/	/
Oc1ccc(/C=N/Nc2cc(N3CCCC3)nc(N3CCCC3)n2)cc1	-5.6	-0.2	-2.7	4.3	97.4*	99.7*	11.6	Fluor interf inh=>100
Cc1noc(C)c1COc1ccccc1C(=O)N1CCN(c2cccc(Cl)c2)CC1	-0.7	5.6	-1.4	/	51.8*	34.7	8.4
CCCCCc1cc(=O)oc2c(C(CCN(CC)CC)c3ccc(OC)cc3)c(OC)cc(OC)c12 (centres undefined)	-5.8	-15.9	-1.0	-3.4	60.6*	19.3	4.0
CCS(=O)(=O)CCSc1nc2ccccc2o1	0.1	2.5	0.9	11.7	3.1	/	/
CCCCCCSc1cc(-c2nc3cnccn3c2NCCCC)ccc1OC	1.8	/	/	/	46.1*	19.9	17.0
CCOCCCn1c(SCC(=O)Nc2cc(C(C)(C)C)nn2-c2ccccc2)nc2ccccc2c1=O	-4.1	3.7	0.0	5.6	40.4*	22.8	7.6
Cc1ccccc1NC(=O)CN1CCN(c2nc(-c3ccccc3)cs2)CC1	/	-9.2	-5.6	/	/	/	/
COc1ccc(-c2sc3ccccc3c2-c2ccc(OCCN3CCCCC3)cc2)cc1	-2.6	-5.2	3.3	/	54.9*	15.7	4.9
C[C@@H]1ON(C)[C@H]2C[C@H]3c4[nH]c5c(-c6ccc7c(c6)OCO7)cccc5c4CCN3C(=O)[C@@H]12	/	-10.6	-2.4	/	/	/	/
COCCCNC(=O)c1c(N)n(-c2cccc(S(N)(=O)=O)c2)c2nc3ccccc3nc12	-11.2	4.6	-1.7	-7.4	43.3*	28.0	0.5
C[C@H]1Cn2nnc(-c3ccccc3)c2Cn2c3ccccc3c(=O)n21	/	-4.9	-1.4	/	/	/	/
CC[C@H](C)[C@@H]1NC(=O)[C@H]([C@@H](C)CC)NC(=O)[C@@H](CC(C)C)NC(=O)[C@H](Cc2ccccc2)NC(=O)[C@H](Cc2ccccc2)NC(=O)[C@@H]2CCCN2C(=O)[C@@H]2CCCN2C(=O)[C@H](C(C)C)NC(=O)[C@H](CC(C)C)NC1=O	-3.3	10.3	-0.7	/	53.7*	18.6	9.5
CCC[C@@H](CN1CCC[C@H]1CN1C(N)=NC[C@H]1CC(C)C)N1C[C@@H](Cc2ccccc2)N(CCCC2CCCC2)C1=N	-4.3	-7.4	2.6	/	59.0*	15.4	9.4
Cc1ccc(C(=O)n2ccc3ccc(-c4ccc5ccn(Cc6ccccc6)c5c4)cc32)cc1	/	-5.8	0.6	/	/	/	/
COc1ccc(CN(C)C(=O)Cc2ccc(OC)c(S(=O)(=O)N3CCOCC3)c2)cc1OC	-1.5	-4.6	-6.5	/	59.8*	33.6	-1.6

From PubChem
